Among the data in ChEMBL document CHEMBL1914300, “Anti-inflammatory amino acid derivatives from the ascidian Herdmania momus” (J Nat Prod, 2011) are Activity, IC50 and inhibition values, retold here.

The subject of assay [1] is RAW264.7. As to the kind of experiment: Antiinflammatory activity in mouse RAW264.7 cells assessed as suppression of LPS-stimulated IL6 production at 25 to 50 uM after 24 hrs by ELISA. Type of assay: functional, cell-based. A digest of the protocol:
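Cells at 1.5 × 10^5 cells/mL were preincubated 18 h, then given LPS (1 μg/mL) plus samples (50 and 25 μM) for 24 h. Samples were dissolved in EtOH and diluted in DMEM, with final solvent ≤0.1%. IL-6 in the supernatant was measured by mouse ELISA. Mean ± SD of triplicate experiments.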

Assay [2] concerns Staphylococcus aureus. As to the kind of experiment: Antibacterial activity against Staphylococcus aureus at 30 ug/disk by agar diffusion assay. Type of assay: functional, organism-based.
Assay [3] has as its system RAW264.7. As to the kind of experiment: Inhibition of NO production in LPS-stimulated mouse RAW264.7 cells assessed as nitrite accumulation after 10 mins by Griess reaction method. Type of assay: functional, cell-based. Conditions: RAW264.7, 10 min. In outline: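 Cells were stimulated 24 h with LPS (1 μg/mL) alone or with samples (250, 50, 10, 2 μM). Supernatant was mixed 1:1 with Griess reagent (0.1% naphthalene diamine dihydrochloride, 1% sulfanilamide, 2.5% H3PO4) for 10 min at room temperature. Absorbance at 540 nm was converted against a sodium nitrite standard curve. Mean ± SD of triplicates.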

Assay [4] relates to Klebsiella aerogenes. As to the kind of experiment: Antibacterial activity against Klebsiella aerogenes at 30 ug/disk by agar diffusion assay. Type of assay: functional, organism-based.
Assay [5] concerns Enterobacter cloacae. As to the kind of experiment: Antibacterial activity against Enterobacter cloacae at 30 ug/disk by agar diffusion assay. Type of assay: functional, organism-based.
The subject of assay [6] is RAW264.7. As to the kind of experiment: Antiinflammatory activity in mouse RAW264.7 cells assessed as inhibition of LPS-stimulated IL6 mRNA expression at 12.5 to 50 uM by RT-PCR. Type of assay: functional, cell-based.
The subject of assay [7] is Escherichia coli. As to the kind of experiment: Antibacterial activity against Escherichia coli at 30 ug/disk by agar diffusion assay. Type of assay: functional, organism-based.
The subject of assay [8] is RAW264.7. As to the kind of experiment: Inhibition of LPS-induced iNOS mRNA expression in mouse RAW264.7 cells at 12.5 to 50 uM by […]. Type of assay: functional, cell-based. A digest of the protocol:
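Total RNA from LPS (1 μg/mL)-stimulated cells was isolated by Tri-Reagent. RNA (1 μg) was primed with oligo(dT)18 (70 °C, 5 min) and reverse-transcribed with M-MuLV and 0.5 μM dNTP (25 °C 5 min, 37 °C 60 min), then inactivated at 70 °C for 15 min.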

Assay [9] has as its system Salmonella typhimurium. As to the kind of experiment: Antibacterial activity against Salmonella Typhimurium at 30 ug/disk by agar diffusion assay. Type of assay: functional, organism-based. Conditions: Salmonella enterica subsp. enterica serovar Typhimurium.
Assay [10] has as its target T1, Prostaglandin G/H synthase 2 (Mus musculus) (UniProt Q05769).
T1 sequence (whole entry): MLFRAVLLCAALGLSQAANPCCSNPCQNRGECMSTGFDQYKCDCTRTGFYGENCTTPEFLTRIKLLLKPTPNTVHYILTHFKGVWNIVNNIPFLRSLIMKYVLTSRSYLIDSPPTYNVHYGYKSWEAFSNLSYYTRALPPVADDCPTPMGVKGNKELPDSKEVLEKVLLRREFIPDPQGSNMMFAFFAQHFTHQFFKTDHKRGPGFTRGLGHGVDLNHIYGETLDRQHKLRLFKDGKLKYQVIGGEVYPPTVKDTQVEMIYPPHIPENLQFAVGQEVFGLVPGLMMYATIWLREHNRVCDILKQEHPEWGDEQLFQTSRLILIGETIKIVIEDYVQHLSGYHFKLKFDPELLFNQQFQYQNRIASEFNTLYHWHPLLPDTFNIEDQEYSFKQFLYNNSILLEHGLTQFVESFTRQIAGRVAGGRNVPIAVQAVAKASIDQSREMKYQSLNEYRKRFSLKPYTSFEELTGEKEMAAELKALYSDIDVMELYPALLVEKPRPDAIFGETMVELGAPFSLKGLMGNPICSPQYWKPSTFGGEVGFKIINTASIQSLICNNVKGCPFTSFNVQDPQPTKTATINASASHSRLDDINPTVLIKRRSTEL
As to the kind of experiment: Inhibition of COX2-mediated PGE2 production in LPS-stimulated mouse RAW264.7 cells at 25 to 50 uM by ELISA.

Assay [11] has as its system RAW264.7. As to the kind of experiment: Cytotoxicity against mouse RAW264.7 cells after 24 hrs by WST-1 assay. Conditions: RAW264.7, 24 h. Type of assay: cell-based. A digest of the protocol: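 Cells were exposed 24 h to LPS (1 μg/mL) alone or with samples (250, 50, 10, 2 μM). WST-1 reagent was then added for 2 h, and formazan was read at 450 nm. Mean ± SD of triplicate experiments.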

Active and inactive are the calls of the source. No cut-off for these calls is given here.

On to `N=C(N)NCCC[C@@H](NC(=O)c1ccc(OC(=O)c2ccc(O)cc2)cc1)C(=O)O` [HERDMANINE C], for which the outcome in assay [1] was Active. For the same compound, the outcome in assay [2], in assay [4], in [5], in assay [7] and in assay [9] was inactive. Besides, in [3], the IC50 came to 96 µM. Moreover, the inhibition entry in [6], in [8] and in assay [10] was “Active” each time.
For `N=C(N)NCCC[C@@H](NC(=O)c1ccc(OC(=O)c2c[nH]c3ccccc23)cc1)C(=O)O`, the result in assay [2], in [4], in [5], in assay [7] and in [9] was inactive.
`N[C@@H](Cc1ccc(OC(=O)c2c[nH]c3cc(Br)c(O)cc23)cc1)C(=O)O` [HERDMANINE D]: the result in assay [1] was Active. The result in assay [2], in assay [4], in assay [5], in assay [7] and in [9] was inactive. In addition, the IC50 in assay [3] was 9 µM; in [11] it was 170 µM. Besides, the inhibition result in assay [6], in assay [8] and in [10] was “Active” in each case.
